According to ChEMBL document CHEMBL1122501, “Potential antiatherosclerotic agents. 2. (Aralkylamino)- and (alkylamino) benzoic acid analogues of cetaben” (1983):
Several values for one entry are separate records, joined by “and”; a condition that tells them apart may be missing. Equal entries are not always repeated.

Legend:
Rattus norvegicus [1] = experiment: In vivo sterol lowering activity dosed at 0.10 % of the diet; assay type: functional
Summary of the method: (§1)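 Male CFE or CD-1 Sprague-Dawley rats, 140-150 g; 8 per control group, 4 per test group. Compound mixed into ground chow (w/w) via MeOH-CHCl3 (1:3) solution, solvent evaporated; controls got solvent-treated chow. Fed ad libitum 5 days, food intake monitored, killed fed and bled. Serum sterols and triglycerides by adapted autoanalyzer methods; mean percent of control, Student's t test.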

Rattus norvegicus [2] = experiment: In vivo triglyceride lowering activity dosed at 0.10 % of the diet; assay type: functional; summary of the method: as §1
Rattus norvegicus [3] = experiment: In vivo Sterol lowering activity at dose as 0.05 % of the diet; assay type: functional; summary of the method: as §1
Rattus norvegicus [4] = experiment: In vivo triglyceride lowering activity dosed at 0.05 % of the diet; assay type: functional; summary of the method: as §1
Rattus norvegicus [5] = experiment: In vivo Sterol lowering activity at dose as 0.025 % of the diet; assay type: functional; summary of the method: as §1
Rattus norvegicus [6] = experiment: In vivo Triglyceride lowering activity at dose as 0.025 % of the diet; assay type: functional; summary of the method: as §1
[7] = target: T1, Sterol O-acyltransferase 1 (Rattus norvegicus) (UniProt O70536); experiment: In vitro inhibitory activity against acyl coenzyme A:cholesterol acyltransferase (ACAT); set-up: concentration or dose not given beside the values; details: concentration not given here
T1 sequence (whole entry): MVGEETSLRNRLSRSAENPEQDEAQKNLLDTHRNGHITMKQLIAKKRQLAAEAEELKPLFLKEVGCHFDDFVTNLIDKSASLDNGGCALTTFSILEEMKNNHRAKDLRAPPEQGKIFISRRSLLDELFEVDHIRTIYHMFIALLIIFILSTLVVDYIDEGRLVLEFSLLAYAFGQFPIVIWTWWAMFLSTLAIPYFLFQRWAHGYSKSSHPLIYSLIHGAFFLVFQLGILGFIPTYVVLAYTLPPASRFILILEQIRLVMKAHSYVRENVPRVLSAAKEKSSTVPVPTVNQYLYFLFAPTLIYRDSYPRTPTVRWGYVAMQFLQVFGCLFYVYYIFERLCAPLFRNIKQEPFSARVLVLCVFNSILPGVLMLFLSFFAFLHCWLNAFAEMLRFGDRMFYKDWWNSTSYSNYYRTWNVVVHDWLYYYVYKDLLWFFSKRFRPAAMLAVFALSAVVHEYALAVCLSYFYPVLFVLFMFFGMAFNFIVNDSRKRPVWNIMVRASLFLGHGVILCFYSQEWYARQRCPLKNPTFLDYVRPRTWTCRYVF
Summary of the method: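 ACAT enzyme from rat adrenal homogenate in 0.2 M KH2PO4 buffer pH 7.4, 1000g 15 min 5 °C supernatant (microsomal fraction). Supernatant + BSA (50 mg/mL) + compound at final 5.2 μg/mL + buffer preincubated 10 min 37 °C; [14C]oleoyl-CoA (0.4 μCi) added, 30 min 37 °C. Lipids extracted, TLC; cholesteryl ester zone counted. Mean % inhibition vs no-compound control; Student's t test.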

Rattus norvegicus [8] = experiment: In vivo Triglyceride lowering activity at dose as 0.01 % of the diet; assay type: functional; summary of the method: as §1
Rattus norvegicus [9] = experiment: In vivo triglyceride lowering activity, dosed at 0.03 % of the diet; assay type: functional; summary of the method: as §1
Rattus norvegicus [10] = experiment: In vivo Sterol lowering activity at dose as 0.01 % of the diet; assay type: functional; summary of the method: as §1
Rattus norvegicus [11] = experiment: In vivo Sterol lowering activity at dose as 0.10 % of the diet.; assay type: functional; summary of the method: as §1
Rattus norvegicus [12] = experiment: In vivo triglyceride lowering activity, dosed at 0.01 % of the diet.; assay type: functional; summary of the method: as §1
Rattus norvegicus [13] = experiment: In vivo Sterol lowering activity at dose as 0.03 % of the diet; assay type: functional; summary of the method: as §1
Rattus norvegicus [14] = experiment: In vivo Triglyceride lowering activity at dose as 0.03 % of the diet.; assay type: functional; summary of the method: as §1
Rattus norvegicus [15] = experiment: In vivo Sterol lowering activity at dose as 0.03 % of the diet.; assay type: functional; summary of the method: as §1
Rattus norvegicus [16] = experiment: In vivo Sterol lowering activity at dose as 0.01 % of the diet.; assay type: functional; summary of the method: as §1
Rattus norvegicus [17] = experiment: In vivo triglyceride lowering activity, dosed at 0.10 % of the diet.; assay type: functional; summary of the method: as §1

Compound | serum sterol, percent of control (Rattus norvegicus [1]) [%] | serum triglycerides, percent of control (Rattus norvegicus [2]) [%] | Diet (Rattus norvegicus [3]) [%] | Diet (Rattus norvegicus [4]) | Diet (Rattus norvegicus [5]) [%] | Diet (Rattus norvegicus [6]) [%] | inhibition [7] [%] | Diet (Rattus norvegicus [8]) [%] | serum triglycerides, percent of control (Rattus norvegicus [9]) [%] | Diet (Rattus norvegicus [10]) [%] | serum sterol, percent of control (Rattus norvegicus [11]) [%] | Diet (Rattus norvegicus [12]) [%] | Diet (Rattus norvegicus [13]) [%] | Diet (Rattus norvegicus [14]) [%] | serum sterol level, percent of control (Rattus norvegicus [15]) [%] | serum sterol, percent of control (Rattus norvegicus [16]) [%] | Diet (Rattus norvegicus [17]) [%]
CCCCCCCCCCCCCCCCCCNc1ccc(C(=O)O)cc1 | <82 | <60 | 94 | <71% | <86 | <70 | – | – | – | – | – | – | – | – | – | – | –
CCCCCCCCCCCCCCCCCNc1ccc(C(=O)O)cc1 | 87 | <57 | <86 | 77% | <87 | 80 | < 34 | – | – | – | – | – | – | – | – | – | –
CCCCCCCCCCCCCCCCCCCNc1ccc(C(=O)O)cc1 | 100 | <46 | 96 | <46% | 90 | <52 | – | – | – | – | – | – | – | – | – | – | –
CCCCCCCCC/C=C/CCCNc1ccc(C(=O)OCC)cc1 | <83 | 79 | <85 | – | <88 | – | < 51 | 78 | 75 | – | – | – | – | – | – | – | –
CCCCCCCC/C=C\CCCCCCCCNc1ccc(C(=O)O)cc1 | <75 | <63 | 85 | <58% | <88 | <72 | – | – | – | – | – | – | – | – | – | – | –
O=C(O)c1ccc(NCCCCCCc2ccc(Cl)cc2)cc1 | – | 43 | – | – | – | – | 22 | – | 65 | 81 | 82 | 61 | 78 | – | – | – | –
CCCCCCCCCCCCCCCCNc1ccc(C(=O)OCC)cc1 | 98 | <69 | 103 | <54% | 109 | <70 | 8 | – | – | – | – | – | – | – | – | – | –
CCCCCCCCCCc1ccc(CNc2ccc(C(=O)OCC)cc2)cc1 | 99 | 94 | 95 | <69% | 90 | 82 | < 19 | – | – | – | – | – | – | – | – | – | –
CCCCCCCCCCCCCCCNc1ccc(C(=O)OCC)cc1 | 86 | <62 | <84 | <76% | <91 | 88 | – | – | – | – | – | – | – | – | – | – | –
CCCCCCCCCCCCCCNc1ccc(C(=O)O)cc1 | 89 | <53 | 90 | <50% | 93 | <65 | – | – | – | – | – | – | – | – | – | – | –
O=C(CCCCC(=O)c1ccc(Cl)cc1)Nc1ccc(C(=O)O)cc1 | – | 56 | – | – | – | – | 40 | – | – | 82 | 97 | 94 | – | 70 | 94 | – | –
CCCCCCCCCC/C=C/CCCNc1ccc(C(=O)OCC)cc1 | <86 | 83 | 94 | 77% | <86 | 90 | < 40 | – | – | – | – | – | – | – | – | – | –
CCCCCCCCNc1ccc(C(=O)O)cc1 | 90 | <67 | 97 | 88% | 101 | 91 | < 24 | – | – | – | – | – | – | – | – | – | –
CCOC(=O)c1ccc(NCCCc2ccc([N+](=O)[O-])cc2)cc1 | 85 | – | – | – | – | – | 19 | – | – | – | – | 81 | 81 | 84 | – | 85 | 73
CCCCCCNc1ccc(C(=O)OCC)cc1 | – | – | 80 | 76% and 73% | 79 | – | – | – | – | – | 87 | – | – | – | – | – | 86
CCOC(=O)c1ccc(NC(=O)CCc2ccc(OC)cc2)cc1 | – | – | – | – | – | – | 26 | – | – | 80 | 98 | 98 | – | 89 | 85 | – | 105

Compound | serum sterol, percent of control (Rattus norvegicus [1]) [%] | serum triglycerides, percent of control (Rattus norvegicus [2]) [%] | Diet (Rattus norvegicus [3]) [%] | Diet (Rattus norvegicus [4]) | Diet (Rattus norvegicus [5]) [%] | Diet (Rattus norvegicus [6]) [%] | inhibition [7] [%] | Diet (Rattus norvegicus [8]) [%] | serum triglycerides, percent of control (Rattus norvegicus [9]) [%] | Diet (Rattus norvegicus [10]) [%] | serum sterol, percent of control (Rattus norvegicus [11]) [%] | Diet (Rattus norvegicus [12]) [%] | Diet (Rattus norvegicus [13]) [%] | Diet (Rattus norvegicus [14]) [%] | serum sterol level, percent of control (Rattus norvegicus [15]) [%] | serum sterol, percent of control (Rattus norvegicus [16]) [%] | Diet (Rattus norvegicus [17]) [%]
O=C(O)c1ccc(NCCCc2ccccc2)cc1 | 81 | 68 | 75 | 51% | 81 | 64 | 18 | – | – | – | – | – | – | – | – | – | –
CCCCCCCCCC/C=C/CCCNc1ccc(C(=O)O)cc1 | <79 | 83 | <82 | <83% | <84 | 86 | – | – | – | – | – | – | – | – | – | – | –
CCCCCCCCCCCCCCCCNc1cccc(C(=O)O)c1 | 93 | 81 | 100 | 92% | 100 | 98 | < 34 | – | – | – | – | – | – | – | – | – | –
CCCCCCCCCCCCCNc1ccc(C(=O)O)cc1 | <84 | <60 | <87 | <36% | 95 | <54 | – | – | – | – | – | – | – | – | – | – | –
CCCCCCCCCCCCCCCNc1ccc(C(=O)O)cc1 | <79 | <60 | 86 | 80% | 90 | 72 | < 56 | – | – | – | – | – | – | – | – | – | –
C=CCCCCCCCC/C=C/CCCNc1ccc(C(=O)OCC)cc1 | <85 | 64 | <85 | 76% | <87 | 90 | < 50 | – | – | – | – | – | – | – | – | – | –
CCCCCCCCCCCCNc1ccc(C(=O)O)cc1 | <89 | <32 | <80 | – | <86 | – | – | <51 | <40 | – | – | – | – | – | – | – | –
C=CCCCCCCCC/C=C/CCCNc1ccc(C(=O)O)cc1 | <80 | 88 | <81 | 79% | <86 | <71 | – | – | – | – | – | – | – | – | – | – | –
CCCCCCCCCCOc1ccc(CNc2ccc(C(=O)O)cc2)cc1 | <82 | <37 | <90 | <51% | 97 | <54 | < 35 | – | – | – | – | – | – | – | – | – | –
O=C(O)c1ccc(NCCCc2ccccc2F)cc1 | – | 52 | – | – | – | – | 58 | 58 | 55 | 87 | 81 | – | – | – | 85 | – | –
CCCCCCCCC/C=C/CCCNc1ccc(C(=O)O)cc1 | <79 | 75 | <83 | 97% | <86 | 85 | – | – | – | – | – | – | – | – | – | – | –
CCCCCCCC/C=C\CCCCCCCCNc1ccc(C(=O)OCC)cc1 | <96 | 77 | 99 | <57% | <95 | <68 | – | – | – | – | – | – | – | – | – | – | –
O=C(O)c1ccc(NCCCc2cccc(Cl)c2)cc1 | – | 55 | – | – | – | – | 29 | 64 | 48 | 82 | 85 | – | – | – | 90 | – | –
CCOC(=O)c1ccc(NCCCc2cccc(Br)c2)cc1 | – | – | – | – | – | – | 50 | – | 60 | – | 94 | 74 | 84 | – | – | 84 | 63
Cc1ccc(CCC(=O)Nc2ccc(C(=O)O)cc2)cc1 | – | – | – | – | – | – | 0 | – | – | – | 91 | 75 | 83 | 97 | – | 94 | 70
